# pIC50: −log10 of the molar value.
# How the values were obtained:
# LOX IMVI = experiment: Growth inhibition of human LOXIMVI cells assessed as cell growth at 10^-8 M incubated for 48 hrs by sulforhodamine B assay relative to control; type: functional; settings: read-out: Activity
# ACHN [1] = experiment: Growth inhibition of human ACHN cells assessed as cell growth at 10^-5 M incubated for 48 hrs by sulforhodamine B assay relative to control; type: functional; settings: read-out: Activity
# HOP-92 [2] = experiment: Cytotoxicity against human HOP92 cells after 48 hrs by SRB assay; type: functional; settings: HOP-92, 48 h
# UACC-62 [3] = experiment: Growth inhibition of human UACC62 cells assessed as cell growth at 10^-6 M incubated for 48 hrs by sulforhodamine B assay relative to control; type: functional; settings: UACC-62, 48 h, read-out: Activity
# SW-620 [4] = experiment: Cytotoxicity against human SW620 cells after 48 hrs by SRB assay; type: functional; settings: SW-620, 48 h
# OVCAR-3 = experiment: Growth inhibition of human OVCAR3 cells assessed as cell growth at 10^-6 M incubated for 48 hrs by sulforhodamine B assay relative to control; type: functional; settings: OVCAR-3, 48 h, read-out: Activity
# CCRF-CEM = experiment: Growth inhibition of human CCRF-CEM cells assessed as cell growth at 10^-8 M incubated for 48 hrs by sulforhodamine B assay relative to control; type: functional; settings: read-out: Activity
# BT-549 = experiment: Growth inhibition of human BT549 cells assessed as cell growth at 10^-8 M incubated for 48 hrs by sulforhodamine B assay relative to control; type: functional; settings: BT-549, 48 h, read-out: Activity
# ACHN [5] = experiment: Growth inhibition of human ACHN cells assessed as cell growth at 10^-4 M incubated for 48 hrs by sulforhodamine B assay relative to control; type: functional; settings: read-out: Activity
# SF-539 = experiment: Cytotoxicity against human SF539 cells after 48 hrs by SRB assay; type: functional; settings: SF-539, 48 h
# OVCAR-5 = experiment: Growth inhibition of human OVCAR5 cells assessed as cell growth at 10^-4 M incubated for 48 hrs by sulforhodamine B assay relative to control; type: functional; settings: OVCAR-5, 48 h, read-out: Activity
# ACHN [6] = experiment: Growth inhibition of human ACHN cells assessed as cell growth at 10^-8 M incubated for 48 hrs by sulforhodamine B assay relative to control; type: functional; settings: read-out: Activity
# DU-145 = experiment: Growth inhibition of human DU145 cells assessed as cell growth at 10^-6 M incubated for 48 hrs by sulforhodamine B assay relative to control; type: functional; settings: DU-145, 48 h, read-out: Activity
# NCI-H226 = experiment: Growth inhibition of human NCI-H226 cells assessed as cell growth at 10^-5 M incubated for 48 hrs by sulforhodamine B assay relative to control; type: functional; settings: NCI-H226, 48 h, read-out: Activity
# RXF 393 = experiment: Growth inhibition of human RXF393 cells assessed as cell growth at 10^-8 M incubated for 48 hrs by sulforhodamine B assay relative to control; type: functional; settings: RXF 393, 48 h, read-out: Activity
# HeLa = experiment: Antiproliferative activity against human HeLa cells after 72 hrs by Coulter counter method; type: functional, cell-based
# Procedure, shortened: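 Cell count assay in 96-well microtiter plates; (5–7.5) × 10⁴ tumor cells per well plus test compound. Cells proliferated at 37 °C in humidified CO₂-controlled atmosphere, 48 h for murine leukemia L1210, 72 h for human lymphocytic CEM and cervix carcinoma HeLa. Counted by Coulter counter; IC₅₀ is the concentration that inhibits proliferation by 50%.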
# HOP-92 [7] = experiment: Growth inhibition of human HOP92 cells assessed as cell growth at 10^-6 M incubated for 48 hrs by sulforhodamine B assay relative to control; type: functional; settings: HOP-92, 48 h, read-out: Activity
# NCI-H23 = experiment: Growth inhibition of human NCI-H23 cells assessed as cell growth at 10^-5 M incubated for 48 hrs by sulforhodamine B assay relative to control; type: functional; settings: NCI-H23, 48 h, read-out: Activity
# EKVX = experiment: Cytotoxicity against human EKVX cells after 48 hrs by SRB assay; type: functional
# HT-29 = experiment: Growth inhibition of human HT-29 cells assessed as cell growth at 10^-6 M incubated for 48 hrs by sulforhodamine B assay relative to control; type: functional; settings: HT-29, 48 h, read-out: Activity
# MCF7 = experiment: Growth inhibition of human MCF7 cells assessed as cell growth at 10^-7 M incubated for 48 hrs by sulforhodamine B assay relative to control; type: functional; settings: MCF7, 48 h, read-out: Activity
# 786-0 [8] = experiment: Growth inhibition of human 786-0 cells assessed as cell growth at 10^-6 M incubated for 48 hrs by sulforhodamine B assay relative to control; type: functional; settings: 786-0, 48 h, read-out: Activity
# UO-31 [9] = experiment: Cytotoxicity against human UO31 cells after 48 hrs by SRB assay; type: functional; settings: UO-31, 48 h
# SF-295 = experiment: Growth inhibition of human SF295 cells assessed as cell growth at 10^-7 M incubated for 48 hrs by sulforhodamine B assay relative to control; type: functional; settings: SF-295, 48 h, read-out: Activity
# SK-MEL-5 = experiment: Growth inhibition of human SK-MEL-5 cells assessed as cell growth at 10^-6 M incubated for 48 hrs by sulforhodamine B assay relative to control; type: functional; settings: SK-MEL-5, 48 h, read-out: Activity
# 786-0 [10] = experiment: Growth inhibition of human 786-0 cells assessed as cell growth at 10^-7 M incubated for 48 hrs by sulforhodamine B assay relative to control; type: functional; settings: 786-0, 48 h, read-out: Activity
# UACC-62 [11] = experiment: Cytotoxicity against human UACC62 cells after 48 hrs by SRB assay; type: functional; settings: UACC-62, 48 h
# UO-31 [12] = experiment: Growth inhibition of human UO31 cells assessed as cell growth at 10^-6 M incubated for 48 hrs by sulforhodamine B assay relative to control; type: functional; settings: UO-31, 48 h, read-out: Activity
# SW-620 [13] = experiment: Growth inhibition of human SW620 cells assessed as cell growth at 10^-4 M incubated for 48 hrs by sulforhodamine B assay relative to control; type: functional; settings: SW-620, 48 h, read-out: Activity
# [14] = read-out: LC50 (the source's name)
# [15] = read-out: pLC50 (the source's name) (converted)
structure (smiles),measurement,setting,value
C#C[C@@]1(O)[C@@H](CO)O[C@@H](n2cc(I)c3c(N)ncnc32)[C@@H]1O,growth at 0.01 µM,LOX IMVI,85 to 93%
same,growth at 10 µM,ACHN [1],5%
same,GI50,HOP-92 [2]; read-out: GI50,25 to 217 nM
same,CC50,HOP-92 [2]; [14],> 100000 nM
same,TGI,HOP-92 [2]; read-out: TGI,991 to 4980 nM
same,growth at 1 µM,UACC-62 [3],40 to 43%
same,GI50,SW-620 [4]; read-out: GI50,57.2 to 59 nM
same,TGI,SW-620 [4]; read-out: TGI,> 100000 nM
same,CC50,SW-620 [4]; [15],> 100000 nM
same,TGI,SW-620 [4]; read-out: pTGI (converted),> 100000 nM
same,growth at 1 µM,OVCAR-3,24 to 33%
same,growth at 0.01 µM,CCRF-CEM,97%
same,growth at 0.01 µM,BT-549,86 to 96%
same,growth at 100 µM,ACHN [5],1%
same,GI50,SF-539; read-out: GI50,304 to 471 nM
same,CC50,SF-539; [14],28600 to 31300 nM
same,TGI,SF-539; read-out: TGI,2180 to 2980 nM
same,growth at 100 µM,OVCAR-5,2 to 5%
same,growth at 0.01 µM,ACHN [6],98%
same,growth at 1 µM,DU-145,19 to 26%
same,growth at 10 µM,NCI-H226,6 to 10%
same,growth at 0.01 µM,RXF 393,94 to 102%
same,pIC50,HeLa,6.74
same,growth at 1 µM,HOP-92 [7],10%
same,growth at 10 µM,NCI-H23,-16%
same,GI50,EKVX; read-out: GI50,395 to 421 nM
same,TGI,EKVX; read-out: TGI,4040 to 7140 nM
same,CC50,EKVX; [15],> 100000 nM
same,growth at 1 µM,HT-29,9 to 13%
same,growth at 0.1 µM,MCF7,18 to 25%
same,growth at 1 µM,786-0 [8],13 to 23%
same,GI50,UO-31 [9]; read-out: GI50,79.1 to 103 nM
same,CC50,UO-31 [9]; [14],> 100000 nM
same,TGI,UO-31 [9]; read-out: TGI,3070 to 3300 nM
same,growth at 0.1 µM,SF-295,63 to 76%
same,growth at 1 µM,SK-MEL-5,14 to 26%
same,growth at 0.1 µM,786-0 [10],72 to 79%
same,GI50,UACC-62 [11]; read-out: GI50,573 to 659 nM
same,CC50,UACC-62 [11]; [14],6630 to 24500 nM
same,TGI,UACC-62 [11]; read-out: TGI,2380 to 3230 nM
same,growth at 1 µM,UO-31 [12],20 to 28%
same,growth at 100 µM,SW-620 [13],3%

# Source: ChEMBL document CHEMBL4270599, “Synthesis of a 3'-C-ethynyl-β-d-ribofuranose purine nucleoside library: Discovery of C7-deazapurine analogs as potent antiproliferative nucleosides” (Eur J Med Chem, 2018)
